We go through 47 molecules from ChEMBL document CHEMBL1789904, “Imaging of Plasmodium liver stages to drive next-generation antimalarial drug discovery” (Science, 2011).

What is called IC50 is the point on the concentration scale where inhibition reaches its midpoint. A high value points to weaker potency.

This test relates to Plasmodium yoelii. Put plainly: NOVARTIS: Antimalarial liver stage activity measured as reduction in Plasmodium yoelii schizont area in HepG2-A16-CD81 cells by immuno-fluorescence, and median schizont size at 10uM compound concentration. The format is functional, organism-based. Particulars: for IC50: Plasmodium yoelii, HepG2-A16-CD81. A digest of the protocol: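 Host and parasite nuclei stained with Hoechst 33342, parasites with αPyHSP70 antibody; 25 images per well by high-content imaging; median parasite (schizont) area measured by automated image analysis, ~50 schizonts per experiment, two or more independent experiments.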

`COc1cc(C(=O)NCCc2ccccn2)ccc1OC1CCN(CC(c2ccccc2)c2ccccc2)CC1` gave an IC50 of 1280 nM.
Regarding `COc1cccc(NC(=O)Cn2c(C)c(C#N)c3ccccc32)c1`, the Schizont size was 134.12 um and the IC50 is > 9960 nM.
On to `COc1cncc(-c2cncc(-c3ccc(C)cc3)n2)c1`, for which the IC50 was > 10000 nM.
Still for that read-out and setting: for `COc1ccccc1-n1c(C=Cc2cc(Br)ccc2O)nc2ccccc2c1=O` the value was 4590 nM.
Consider `COC(=O)C1=CNC=C(C(=O)OC)C1c1cc(OC)c(OC)c(OC)c1`, for which the Schizont size was 216.47 um and the IC50 is > 10000 nM.
`NC(Cc1ccccc1)C(=O)N1CCn2c(nc(-c3ccccc3)c2Nc2ccc3c(c2)OCO3)C1` (stereo not given): half-maximal inhibition (IC50) required 1.85 nM.
Consider `O=C(Nc1ccc(-c2nc3ccccc3[nH]2)cc1)c1ccc(-c2ccc(Cl)cc2)o1`, for which the IC50 came to 6650 nM.
For `COc1cc(C(=O)Nc2ccc3nc4n(c(=O)c3c2)CCCCC4)cc(OC)c1OC`, the concentration for half-maximal inhibition (IC50) was > 10000 nM.
Still for that read-out and setting: for `CC(=O)Nc1cccc(-c2cncc(-c3ccc(C(=O)O)cc3)n2)c1` the value was > 10000 nM; for `COc1cccc(CNC(=O)C2CNCC2c2ccc(C(F)(F)F)cc2)c1` (stereo not given), 857 nM.
On to `COC(=O)c1ccc(C2C3=C(O)CC(c4ccco4)CC3=Nc3ccccc3N2C(=O)c2ccccc2)cc1` (stereo not given), for which the Schizont size turned out to be 140.38 um and the IC50 was > 4780 nM.
As to `Cc1nc2ccc(NC(=O)C3CC3)cc2c(=O)n1Cc1ccc(Cl)cc1`, the IC50 was > 10000 nM.
On to `Oc1c2c(nc3cc(-c4ccc(Br)cc4)nn13)CCCC2`, for which the midpoint of inhibition, the IC50, lay at 499 nM.
Still for that read-out and setting: for `CC(c1nc2ccc(Cl)cc2c(=O)n1C)N1CCN(S(=O)(=O)c2cccc3ccccc23)CC1` (stereo not given) the value was 22.3 nM.
As for `COc1ccc2[nH]c(SCC(=O)Nc3cccc(NC(=O)CSc4nc5cc(OC)ccc5[nH]4)n3)nc2c1`, the Schizont size is 180.05 um and the 50% inhibitory concentration (IC50) is > 9290 nM.
For `COc1cc(OC)c(NC(=O)C2c3ccccc3C(=O)N(C)C2c2ccc(OC)c(OC)c2)cc1Cl` (stereo not given) the same measures were 165.85 um and > 9130 nM.
For the molecule `CCCCCCN(C(=O)c1ccc(C(C)(C)C)cc1)C(CC)c1nc2ccccc2c(=O)n1-c1ccc(F)cc1` (stereo not given), the 50% inhibitory concentration (IC50) was > 6910 nM.
Take `CCCn1c(-c2cccc(Br)c2)nc2ccccc21`: the Schizont size turned out to be 198.63 um and the IC50 is > 8910 nM.
The corresponding values for `O=C(c1ccc2nc(N3CCCCC3)sc2c1)N1CCN(Cc2ccc3c(c2)OCO3)CC1` are 168.67 um and > 9220 nM.
Regarding `CCCCC(CC)C(=O)N1CCN(C(CC)c2nc3ccccc3c(=O)n2C)CC1` (stereo not given), the midpoint of inhibition, the IC50, lay at 231 nM.
Regarding `CCc1c(C)c(C#N)c2nc3ccccc3n2c1NCc1ccccc1`, the Schizont size is 126.09 um and the IC50 was > 9600 nM.
Consider `COc1ccccc1CNC(=O)c1nn(-c2ccc(Cl)cc2)c(=O)c2ccccc12`, for which the 50% inhibitory concentration (IC50) was > 10000 nM.
For the molecule `COc1ccc(C2CC3=NC(C)=C(C(=O)OC(C)C)C(c4ccccc4OC)C3=C(O)C2)cc1OC` (stereo not given), the Schizont size was 182.03 um and the 50% inhibitory concentration (IC50) was > 10000 nM.
As to `CC(C)(C)OC(=O)N1CCC(c2c(C(=O)Nc3cccc(C(F)(F)F)c3)cnn2-c2ccc(F)cc2F)CC1`, the IC50 amounted to 3120 nM.
On the same count and under the same terms, the result for `COc1cccc(-c2cncc(-c3cncc(OC)c3)n2)c1` reads > 10000 nM.
`CC(C)CC(N)C(=O)N1CCn2c(nc(-c3ccccc3)c2Nc2ccc3c(c2)OCO3)C1` (stereo not given): half-maximal inhibition (IC50) required 186 nM.
Same read-out and setting: the result for `O=C1N(Cc2cc3ccccc3s2)CC2CN(Cc3ccsc3)CCN12` (stereo not given) reads 25.5 nM.
Take `COc1ccc2[nH]c(=O)c(CN(C(=S)Nc3ccccc3OC)C3CCCC3)cc2c1`: the Schizont size is recorded as 157.5 um and the IC50 was > 9740 nM.
Consider `CCCc1nc2ccc(NC(=O)c3ccccc3F)cc2c(=O)n1Cc1ccc(-c2ccccc2)cc1`, for which the IC50 worked out at 1730 nM.
In the case of `N#Cc1c2c(c(N3CCN(Cc4ccccc4)CC3)n3c1nc1ccccc13)CCC2`, the Schizont size came to 241.42 um and the half-maximal inhibitory concentration (IC50) is > 10000 nM.
On to `NCC(=O)N1CCn2c(nc(-c3ccccc3)c2Nc2ccc3c(c2)OCO3)C1`, for which the IC50 was found to be 221 nM.
On to `CC(=O)Nc1ccc(-c2nc(-c3ccc(Oc4ccc(-c5[nH]c(-c6ccc(NC(C)=O)cc6)nc5-c5ccccc5)cc4)cc3)c(-c3ccccc3)[nH]2)cc1`, for which the Schizont size is 112.31 um and the IC50 is > 3730 nM.
As to `CCCN(C(=O)Nc1c(C(C)C)cccc1C(C)C)C(CC)c1nc2ccccc2c(=O)n1-c1cccc(C)c1` (stereo not given), the midpoint of inhibition, the IC50, lay at 6300 nM.
For `CC(c1nc2ccccc2c(=O)n1C)N1CCN(C(=O)C(C)(C)C)CC1` (stereo not given), the half-inhibitory concentration (IC50) is 492 nM.
For the molecule `O=C1CC(c2ccccc2)CC2=C1C(c1ccccc1[N+](=O)[O-])Nc1ccccc1N2` (stereo not given), the Schizont size is 201.65 um and the 50% inhibitory concentration (IC50) is > 10000 nM.
On to `COc1cccc(OC)c1C(=O)Nn1c(-c2cccc(C)c2)nc2ccccc2c1=O`, for which the 50% inhibitory concentration (IC50) was > 10000 nM.
`Fc1ccc(-c2cn3c([n+]2-c2ccccc2)SCC3)cc1.[Br-]`: the Schizont size worked out at 131.2 um and the IC50 was > 4300 nM.
Take `CCCCCCN(C(=O)COc1ccccc1)C(CC)c1nc2ccccc2c(=O)n1-c1cccc(Cl)c1` (stereo not given): the concentration for half-maximal inhibition (IC50) is > 10000 nM.
Regarding `N#Cc1c2c(c(N3CCN(c4ccccn4)CC3)n3c1nc1ccccc13)CCC2`, the Schizont size was 174.41 um and the IC50 is > 10000 nM.
In the case of `COc1ccc2cc3[n+](cc2c1OC)CCc1cc2c(cc1-3)OCO2.[Cl-]` [BERBERINE CHLORIDE], the Schizont size is recorded as 102.08 um and the IC50 was 548 nM.
`CC1(C)N=C(N)N=C(N)N1c1ccc(Cl)cc1.Cl` [CHLORCYCLOGUANIL HYDROCHLORIDE] displayed a Schizont size of 33.09 um and an IC50 of 2.56 nM.
For the molecule `C[C@@H]1C[C@@H]([C@H](O)CC2CC(=O)NC(=O)C2)C(=O)[C@@H](C)C1` [CYCLOHEXIMIDE], the Schizont size is recorded as 14.61 um and the IC50 is 78.1 nM.
The molecule `Cc1cc(N)c2ccccc2[n+]1CCCCCCCCCC[n+]1c(C)cc(N)c2ccccc21.[Cl-].[Cl-]` [DEQUALINIUM CHLORIDE] showed a Schizont size of 40.29 um and an IC50 of 566 nM.
Molecule `CC[C@H]1CN2CCc3cc(OC)c(OC)cc3[C@@H]2C[C@@H]1C[C@H]1NCCc2cc(OC)c(OC)cc21` [EMETINE] yielded a Schizont size of 26.51 um and an IC50 of 7.49 nM.
For `CCc1nc(N)nc(N)c1-c1ccc(Cl)cc1` [PYRIMETHAMINE] the same measures were 37.58 um and 2.15 nM.
As for `CCN(CC)CCCC(C)Nc1c2ccc(Cl)cc2nc2ccc(OC)cc12` (stereo not given) [QUINACRINE], the Schizont size is given as 26.3 um and half-maximal inhibition (IC50) required 166 nM.
Take `O=C1c2ccccc2-n2c1nc1ccccc1c2=O` [TRYPTANTHRIN]: the Schizont size was determined as 89.55 um and the IC50 worked out at 225 nM.
